# Tests used:
# [1] = tested on: Intestine; experiment: Drug uptake in mouse intestine at 50 mg/kg, po in 20% HP-beta-CD measured at 8 hrs post dose; type: ADME, organism-based; parameters: dose 50 mg/kg, route oral; details: in vivo
# Summary of the method: (§1)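 Female Swiss Webster mice, 8 weeks old, given a single 50 mg/kg oral gavage dose in 20% HPβCD or 20% Kolliphor. Tissues taken from three mice at 2 and 8 h post dose. Homogenized by probe sonication in PBS (1:4 w/v), protein precipitated with acetonitrile, and compound measured by LC-MS/MS in μM.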
# [2] = tested on: Liver; experiment: Drug uptake in mouse liver at 50 mg/kg, po in 20% Kolliphor measured at 8 hrs post dose; type: ADME, organism-based; parameters: dose 50 mg/kg, route oral; details: in vivo; summary of the method: as §1
# [3] = tested on: Lung; experiment: Drug uptake in mouse lung at 50 mg/kg, po in 20% Kolliphor measured at 8 hrs post dose; type: ADME, organism-based; parameters: dose 50 mg/kg, route oral; details: in vivo; summary of the method: as §1
# [4] = tested on: Heart; experiment: Drug uptake in mouse heart at 50 mg/kg, po in 20% Kolliphor measured at 8 hrs post dose; type: ADME, organism-based; parameters: dose 50 mg/kg, route oral; details: in vivo; summary of the method: as §1
# [5] = Drug uptake in mouse fat at 50 mg/kg, po in 20% Kolliphor measured at 8 hrs post dose; type: ADME, organism-based, Adipose tissue; parameters: dose 50 mg/kg, route oral; details: in vivo; summary of the method: as §1
# [6] = Drug uptake in mouse skeletal muscle at 50 mg/kg, po in 20% Kolliphor measured at 8 hrs post dose; type: ADME, organism-based, Muscle tissue; parameters: dose 50 mg/kg, route oral; details: in vivo; summary of the method: as §1
# [7] = tested on: Liver; experiment: Drug uptake in mouse liver at 50 mg/kg, po in 20% HP-beta-CD measured at 8 hrs post dose; type: ADME, organism-based; parameters: dose 50 mg/kg, route oral; details: in vivo; summary of the method: as §1
# [8] = tested on: Lung; experiment: Drug uptake in mouse lung at 50 mg/kg, po in 20% HP-beta-CD measured at 8 hrs post dose; type: ADME, organism-based; parameters: dose 50 mg/kg, route oral; details: in vivo; summary of the method: as §1
# [9] = tested on: Heart; experiment: Drug uptake in mouse heart at 50 mg/kg, po in 20% HP-beta-CD measured at 8 hrs post dose; type: ADME, organism-based; parameters: dose 50 mg/kg, route oral; details: in vivo; summary of the method: as §1
# [10] = Drug uptake in mouse fat at 50 mg/kg, po in 20% HP-beta-CD measured at 8 hrs post dose; type: ADME, organism-based, Adipose tissue; parameters: dose 50 mg/kg, route oral; details: in vivo; summary of the method: as §1
# [11] = Drug uptake in mouse skeletal muscle at 50 mg/kg, po in 20% HP-beta-CD measured at 8 hrs post dose; type: ADME, organism-based, Muscle tissue; parameters: dose 50 mg/kg, route oral; details: in vivo; summary of the method: as §1
# [12] = biological target: Sterol 14-alpha demethylase (Trypanosoma cruzi (strain CL Brener), UniProt Q7Z1V1); experiment: Binding affinity to Trypanosoma cruzi CYP51 by UV-vis titration method; details: read-out: Kd(app)
# [13] = tested on: Trypanosoma cruzi; experiment: Antitrypanosomal activity against Trypanosoma cruzi Y luc infected in mouse assessed as inhibition of parasitemia at 25 mg/kg, po bid in 20% Kolliphor administered for 4 consecutive days starting on day 3 of infection measured on day 7 post infection relative to vehicle-treated control; type: functional
# Summary of the method: (§2)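 Female Swiss Webster mice, 8 weeks old, infected ip with 10^5 T. cruzi Y luc trypomastigotes. Only mice with detectable luminescence on day 3 were treated. Compound given by oral gavage bid for four days, as a suspension in 20% HPβCD or a solution in 20% Kolliphor, five mice per group. Vehicle group and benznidazole 50 mg/kg served as controls. On day 7, mice were injected ip with 150 mg/kg d-luciferin and imaged after 5 min under isoflurane. Percent inhibition calculated against untreated mice; two-tailed paired t test.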
# [14] = tested on: Trypanosoma cruzi; experiment: Antitrypanosomal activity against Trypanosoma cruzi Y luc infected in mouse assessed as inhibition of parasitemia at 50 mg/kg, po bid in 20% Kolliphor administered for 4 consecutive days starting on day 3 of infection measured on day 7 post infection relative to vehicle-treated control; type: functional; summary of the method: as §2
# [15] = tested on: Liver microsome; experiment: Half life in human liver microsomes; type: ADME
# [16] = tested on: Liver microsome; experiment: Half life in rat liver microsomes; type: ADME
# [17] = tested on: Liver; experiment: Half life in mouse liver microsomes; type: ADME
# [18] = biological target: T1, Cytochrome P450 1A2 (Homo sapiens, UniProt P05177); experiment: Inhibition of CYP1A2 in human liver microsomes at 1 uM; type: ADME
# T1 sequence (P05177 whole entry): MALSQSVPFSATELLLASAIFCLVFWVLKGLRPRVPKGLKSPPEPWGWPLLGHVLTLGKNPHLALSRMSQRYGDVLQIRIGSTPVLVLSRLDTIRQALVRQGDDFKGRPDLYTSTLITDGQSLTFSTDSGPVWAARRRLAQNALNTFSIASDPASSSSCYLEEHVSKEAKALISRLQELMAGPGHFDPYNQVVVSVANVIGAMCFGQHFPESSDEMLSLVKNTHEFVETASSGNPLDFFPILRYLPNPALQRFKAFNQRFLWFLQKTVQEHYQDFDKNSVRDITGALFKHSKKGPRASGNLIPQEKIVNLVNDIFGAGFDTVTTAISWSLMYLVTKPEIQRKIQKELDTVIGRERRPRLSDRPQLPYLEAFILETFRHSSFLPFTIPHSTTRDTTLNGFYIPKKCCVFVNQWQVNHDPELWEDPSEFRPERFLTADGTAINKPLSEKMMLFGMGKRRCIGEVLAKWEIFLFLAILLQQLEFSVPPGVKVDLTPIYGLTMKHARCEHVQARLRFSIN
# [19] = biological target: Cytochrome P450 2C9 (Homo sapiens, UniProt P11712); experiment: Inhibition of CYP2C9 in human liver microsomes at 1 uM; type: ADME
# [20] = biological target: Cytochrome P450 2D6 (Homo sapiens, UniProt P10635); experiment: Inhibition of CYP2D6 in human liver microsomes at 1 uM; type: ADME
# [21] = biological target: Cytochrome P450 3A4 (Homo sapiens, UniProt P08684); experiment: Inhibition of CYP3A4 in human liver microsomes at 1 uM; type: ADME
# [22] = tested on: Trypanosoma cruzi; experiment: Antitrypanosomal activity against Trypanosoma cruzi amastigotes infected in mouse C2C12 cells after 72 hrs by DAPI staining method; type: functional, organism-based; details: C2C12, 72 h
# [23] = tested on: C2C12; experiment: Cytotoxicity against mouse C2C12 cells up to 10 uM; type: cell-based
# Summary of the method: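 Mouse C2C12 myoblasts infected with T. cruzi CA-I/72, then exposed at 24 h postinfection to compound at 10 μM down to 5 pM in 5-fold steps for 72 h at 37 °C. Cells fixed in paraformaldehyde, stained with DAPI and scored by automated imaging. Triplicate wells; uninfected and infected untreated wells as controls.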
# [24] = Half life in mouse at 50 mg/kg, po in 20% Kolliphor; type: ADME, organism-based; parameters: dose 50 mg/kg, route oral; details: in vivo
# Summary of the method: (§3)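 Female Swiss Webster mice, 8 weeks old, given one oral gavage dose of 50 mg/kg as a 10 mg/mL preparation in the named vehicle (20% HPβCD suspension or 20% Kolliphor). Plasma sampled at about 0.25, 0.5, 1, 2, 4, 6, 8, 12 and 24 h, n = 3 per time point. Protein precipitated with 5 volumes acetonitrile, filtered, then LC-MS/MS. Values are averages of three mice.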
# [25] = Half life in mouse at 50 mg/kg, po in 20% HP-beta-CD; type: ADME, organism-based; parameters: dose 50 mg/kg, route oral; details: in vivo; summary of the method: as §3
# [26] = Tmax in mouse at 50 mg/kg, po in 20% Kolliphor; type: ADME, organism-based; parameters: dose 50 mg/kg, route oral; details: in vivo; summary of the method: as §3
# [27] = Tmax in mouse at 50 mg/kg, po in 20% HP-beta-CD; type: ADME, organism-based; parameters: dose 50 mg/kg, route oral; details: in vivo; summary of the method: as §3
# [28] = Cmax in mouse at 50 mg/kg, po in 20% Kolliphor; type: ADME, organism-based; parameters: dose 50 mg/kg, route oral; details: in vivo; summary of the method: as §3
# [29] = Cmax in mouse at 50 mg/kg, po in 20% HP-beta-CD; type: ADME, organism-based; parameters: dose 50 mg/kg, route oral; details: in vivo; summary of the method: as §3
# [30] = AUClast in mouse at 50 mg/kg, po in 20% Kolliphor; type: ADME, organism-based; parameters: time 0 - last, dose 50 mg/kg, route oral; details: plasma; summary of the method: as §3
# [31] = AUClast in mouse at 50 mg/kg, po in 20% HP-beta-CD; type: ADME, organism-based, Plasma; parameters: time 0 - last, dose 50 mg/kg, route oral; details: plasma; summary of the method: as §3
# [32] = Clearance in mouse at 50 mg/kg, po in 20% Kolliphor; type: ADME, organism-based; parameters: dose 50 mg/kg, route oral; details: in vivo; summary of the method: as §3
# [33] = Clearance in mouse at 50 mg/kg, po in 20% HP-beta-CD; type: ADME, organism-based; parameters: dose 50 mg/kg, route oral; details: in vivo; summary of the method: as §3
# [34] = tested on: Intestine; experiment: Drug uptake in mouse intestine at 50 mg/kg, po in 20% Kolliphor measured at 8 hrs post dose; type: ADME, organism-based; parameters: dose 50 mg/kg, route oral; details: in vivo; summary of the method: as §1
# Cytochrome P450 2D6, sequence (P10635 whole entry): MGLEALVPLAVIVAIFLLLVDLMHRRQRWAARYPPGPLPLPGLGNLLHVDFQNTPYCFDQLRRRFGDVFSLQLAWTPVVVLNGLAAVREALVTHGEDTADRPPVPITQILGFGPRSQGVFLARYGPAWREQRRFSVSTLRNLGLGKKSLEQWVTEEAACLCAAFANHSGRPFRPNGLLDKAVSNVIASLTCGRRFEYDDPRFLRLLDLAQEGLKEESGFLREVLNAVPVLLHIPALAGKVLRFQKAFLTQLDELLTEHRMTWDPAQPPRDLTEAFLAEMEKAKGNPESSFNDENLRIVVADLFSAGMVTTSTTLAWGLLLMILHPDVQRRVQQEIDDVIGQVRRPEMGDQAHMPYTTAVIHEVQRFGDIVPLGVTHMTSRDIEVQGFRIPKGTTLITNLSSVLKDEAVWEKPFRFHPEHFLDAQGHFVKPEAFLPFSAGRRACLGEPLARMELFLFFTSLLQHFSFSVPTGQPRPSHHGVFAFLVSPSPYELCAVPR
# Cytochrome P450 3A4, sequence (P08684 whole entry): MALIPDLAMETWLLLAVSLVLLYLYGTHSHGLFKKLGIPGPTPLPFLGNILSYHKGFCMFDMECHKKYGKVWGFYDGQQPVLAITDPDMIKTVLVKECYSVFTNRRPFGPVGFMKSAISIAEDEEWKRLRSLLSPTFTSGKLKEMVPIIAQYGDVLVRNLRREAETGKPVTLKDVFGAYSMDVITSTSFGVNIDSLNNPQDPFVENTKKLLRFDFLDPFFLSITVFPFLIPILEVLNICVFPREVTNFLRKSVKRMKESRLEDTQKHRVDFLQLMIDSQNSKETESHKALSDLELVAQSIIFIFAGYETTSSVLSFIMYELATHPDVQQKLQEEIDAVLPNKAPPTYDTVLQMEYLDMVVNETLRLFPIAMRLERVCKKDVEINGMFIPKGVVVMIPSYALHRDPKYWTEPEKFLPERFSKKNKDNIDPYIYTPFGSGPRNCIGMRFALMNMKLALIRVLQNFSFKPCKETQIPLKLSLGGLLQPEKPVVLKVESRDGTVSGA
# Cytochrome P450 2C9, sequence (P11712 whole entry): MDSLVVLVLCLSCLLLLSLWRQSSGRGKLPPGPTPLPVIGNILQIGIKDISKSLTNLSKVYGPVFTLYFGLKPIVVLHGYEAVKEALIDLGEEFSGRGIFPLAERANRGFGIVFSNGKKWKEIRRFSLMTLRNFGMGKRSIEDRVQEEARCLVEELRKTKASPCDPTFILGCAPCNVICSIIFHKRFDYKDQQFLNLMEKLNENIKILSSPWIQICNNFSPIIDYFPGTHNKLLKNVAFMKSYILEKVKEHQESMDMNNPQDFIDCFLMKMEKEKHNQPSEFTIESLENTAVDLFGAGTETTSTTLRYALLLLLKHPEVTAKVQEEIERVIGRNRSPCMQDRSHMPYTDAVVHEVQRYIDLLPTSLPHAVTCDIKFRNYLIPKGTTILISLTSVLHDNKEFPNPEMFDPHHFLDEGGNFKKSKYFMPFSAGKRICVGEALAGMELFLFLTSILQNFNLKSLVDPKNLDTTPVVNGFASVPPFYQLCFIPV
# Sterol 14-alpha demethylase, sequence (Q7Z1V1 whole entry): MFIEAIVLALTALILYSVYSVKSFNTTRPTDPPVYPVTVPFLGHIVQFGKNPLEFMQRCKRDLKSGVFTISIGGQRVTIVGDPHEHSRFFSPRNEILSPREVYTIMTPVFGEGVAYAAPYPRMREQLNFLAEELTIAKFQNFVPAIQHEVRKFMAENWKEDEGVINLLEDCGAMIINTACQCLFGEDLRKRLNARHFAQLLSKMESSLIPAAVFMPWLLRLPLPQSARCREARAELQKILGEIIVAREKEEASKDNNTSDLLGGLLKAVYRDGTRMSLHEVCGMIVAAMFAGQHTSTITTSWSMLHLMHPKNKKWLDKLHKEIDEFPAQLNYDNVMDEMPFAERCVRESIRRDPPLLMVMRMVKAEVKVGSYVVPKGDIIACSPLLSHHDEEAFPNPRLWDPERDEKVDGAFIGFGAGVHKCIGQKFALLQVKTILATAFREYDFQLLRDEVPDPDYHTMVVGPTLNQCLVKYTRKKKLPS
SMILES,Drug uptake [1],Drug uptake [2],Drug uptake [3],Drug uptake [4],Drug uptake [5],Drug uptake [6],Drug uptake [7],Drug uptake [8],Drug uptake [9],Drug uptake [10],Drug uptake [11],Kd [12] [nM],inhibition in vivo at 25 mg/kg [13] [%],inhibition in vivo at 50 mg/kg [14] [%],t1/2 [15] [h],t1/2 [16] [h],t1/2 [17] [h],inhibition (INH) [18] [%],inhibition (INH) [19] [%],inhibition (INH) [20] [%],other results
O=C(N[C@H](Cc1c[nH]c2ccccc12)C(=O)Nc1ccncc1)c1ccc(-c2ccc(F)c(Cl)c2)cc1F,Active,Active,Active,Active,Active,Active,Active,Active,Active,Active,Active,16,56.7,85.2,0.467,0.417,0.9,2,93,29,inhibition (INH) [21]: 29%; EC50 [22]: 78 nM; Activity [23]: Non-toxic; half-life [24]: 16.8 h; half-life [25]: 5.17 h; Tmax [26]: 0.75 h; Tmax [27]: 2.67 h; Cmax [28]: 17.8 µM; Cmax [29]: 5.88 µM; AUC(0-t) [30]: 153 µM·h; AUC(0-t) [31]: 30.2 µM·h; CL/F [32]: 9.28 mL/min/kg; CL/F [33]: 44.4 mL/min/kg; Drug uptake [34]: Active
O=C(N[C@H](Cc1c[nH]c2ccccc12)C(=O)Nc1ccncc1)c1ccc(-c2ccc(F)c(C(F)(F)F)c2)cc1F,Active,Active,Active,Active,Active,Active,Active,Active,Active,Active,Active,≤ 10,89.1,97.4,0.483,0.45,0.967,2,96,36,inhibition (INH) [21]: 9%; EC50 [22]: 170 nM; Activity [23]: Non-toxic; half-life [24]: 3.1 h; half-life [25]: 2.5 h; Tmax [26]: 4.67 h; Tmax [27]: 4.67 h; Cmax [28]: 7.35 µM; Cmax [29]: 5.1 µM; AUC(0-t) [30]: 84.5 µM·h; AUC(0-t) [31]: 26.6 µM·h; CL/F [32]: 17.4 mL/min/kg; CL/F [33]: 52.5 mL/min/kg; Drug uptake [34]: Active

# Reference: ChEMBL document CHEMBL3352430, “4-Aminopyridyl-based CYP51 inhibitors as anti-Trypanosoma cruzi drug leads with improved pharmacokinetic profile and in vivo potency” (J Med Chem, 2014)
